Assay results from ChEMBL document CHEMBL4350969, “Falcipain Inhibitors Based on the Natural Product Gallinamide A Are Potent in Vitro and in Vivo Antimalarials” (J Med Chem, 2019).
Activity calls are given as the source filed them. No cut-off for these calls is given here.

Assays:
[1] = test system: Plasmodium falciparum; assay: Antimalarial activity against synchronized ring stage CQ-resistant Plasmodium falciparum W2 infected in human erythrocytes incubated for 24 hrs followed by compound washout and subsequent compound addition and measured after 48 hrs by YOYO-1 probe-based flow cytometry; assay type: functional, organism-based
[2] = test system: Plasmodium falciparum; assay: Antimalarial activity against synchronized ring stage CQ-sensitive Plasmodium falciparum 3D7 infected in human erythrocytes incubated for 24 hrs followed by compound washout and subsequent compound addition and measured after 48 hrs by YOYO-1 probe-based flow cytometry; assay type: functional, organism-based
[3] = Drug metabolism in human liver microsomes assessed as N,N-bis-demethylation at 10 uM measured after 60 mins in presence of NADPH-generating system by UPLC-MS analysis; assay type: ADME, Microsome; conditions: 1 h
[4] = test system: HEK293; assay: Cytotoxicity against HEK293 cells assessed as reduction in cell viability at 25 uM measured after 18 hrs by alamar blue assay; assay type: cell-based; conditions: human, hek293, 18 h
[5] = Half life in Swiss mouse blood at 1 ug/ml by UPLC-MS analysis; assay type: ADME, tissue-based; conditions: whole blood
[6] = target: T1, Cysteine protease falcipain-3 (Plasmodium falciparum, UniProt Q9NAW4); assay: Inhibition of Plasmodium falciparum N-terminal His-tagged falcipain-3 (33 residues) expressed in Escherichia coli M15 pREP4 using Z-Leu-Arg-AMC as substrate measured after 30 mins by spectrofluorometric method
T1 sequence (Q9NAW4 whole entry): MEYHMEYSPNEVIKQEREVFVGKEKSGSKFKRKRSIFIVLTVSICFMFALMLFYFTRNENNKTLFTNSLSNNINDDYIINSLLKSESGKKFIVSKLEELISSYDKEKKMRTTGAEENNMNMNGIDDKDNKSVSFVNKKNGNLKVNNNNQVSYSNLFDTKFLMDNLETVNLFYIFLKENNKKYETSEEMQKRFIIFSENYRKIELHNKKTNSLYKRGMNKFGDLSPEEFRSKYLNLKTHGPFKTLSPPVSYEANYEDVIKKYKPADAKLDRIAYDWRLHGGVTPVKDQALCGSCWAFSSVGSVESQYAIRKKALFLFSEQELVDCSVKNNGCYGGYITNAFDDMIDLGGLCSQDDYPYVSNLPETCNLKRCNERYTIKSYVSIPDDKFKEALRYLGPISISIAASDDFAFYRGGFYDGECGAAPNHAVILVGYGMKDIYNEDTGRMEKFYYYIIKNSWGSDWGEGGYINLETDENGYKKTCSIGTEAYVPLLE
Procedure, shortened: (§1)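 Recombinant heterologously expressed FP2 or FP3; inhibition measured by continuous kinetic cleavage of fluorogenic substrate Z-Leu-Arg-AMC.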

[7] = Drug metabolism in mouse liver microsomes assessed as N,N-bis-demethylation at 10 uM measured after 60 mins in presence of NADPH-generating system by UPLC-MS analysis; assay type: ADME, Microsome; conditions: 1 h
[8] = target: T2, Falcipain 2 (Plasmodium falciparum, UniProt Q9N6S8); assay: Inhibition of Plasmodium falciparum N-terminal His6-tagged falcipain-2 (35 residues) expressed in Escherichia coli M15 pREP4 using Z-Lue-Arg-AMC as substrate measured after 30 mins by spectrofluorometric method; procedure, shortened: as §1
T2 sequence (Q9N6S8 whole entry): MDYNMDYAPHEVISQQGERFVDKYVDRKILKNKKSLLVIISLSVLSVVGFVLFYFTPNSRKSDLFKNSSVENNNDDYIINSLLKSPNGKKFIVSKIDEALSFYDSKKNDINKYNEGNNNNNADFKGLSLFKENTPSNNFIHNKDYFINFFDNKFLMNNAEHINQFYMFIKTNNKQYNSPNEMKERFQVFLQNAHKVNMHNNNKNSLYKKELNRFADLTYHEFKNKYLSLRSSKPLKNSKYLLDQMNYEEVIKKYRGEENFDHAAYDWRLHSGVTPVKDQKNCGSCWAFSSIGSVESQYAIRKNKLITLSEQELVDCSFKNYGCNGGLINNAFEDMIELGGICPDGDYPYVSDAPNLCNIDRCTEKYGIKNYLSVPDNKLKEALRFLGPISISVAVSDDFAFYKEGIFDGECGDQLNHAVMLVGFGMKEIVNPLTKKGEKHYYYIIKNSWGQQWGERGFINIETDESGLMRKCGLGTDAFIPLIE

[9] = Half life in Swiss mouse plasma at 1 ug/ml by UPLC-MS analysis; assay type: ADME, cell-free
Procedure, shortened: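 Fresh whole blood from non-fasted male Swiss outbred mice; plasma separated by centrifugation. Compound spiked to 1 μg/mL final (0.2% DMSO, 0.4% acetonitrile), kept at 37 °C; aliquots taken over 4 h (n=3 per time point), snap-frozen, protein precipitated with acetonitrile, UPLC-MS (ESI+) against matrix calibration standards. Exponential decay fit gives k; half-life = ln(2)/k.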

[10] = test system: Plasmodium berghei; assay: Antimalarial activity against Plasmodium berghei ANKA infected in specific pathogen-free C57BL/6 mouse assessed as reduction in parasitemia at 50 mg/kg, ip administered once daily for 4 days measured up to 35 days post-infection by rapid staining-based microscopic analysis; assay type: functional, organism-based
Procedure, shortened: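 Established-infection model: female C57BL/6 mice inoculated i.p. with 10^6 PbA-parasitized red cells; compound in DMSO diluted in saline given i.p. at 50 mg/kg on days 4, 5, 6 and 7 post-infection, chloroquine 50 mg/kg as comparator, vehicle controls; 7 mice per group. Tail-vein smears, % parasitemia by microscopy, mean ± SEM; survival recorded.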

[11] = test system: Plasmodium berghei; assay: Antimalarial activity against Plasmodium berghei ANKA infected in specific pathogen-free C57BL/6 mouse assessed as reduction in parasitemia at 100 mg/kg, po administered once daily for 4 days measured up to 35 days post-infection by rapid staining-based microscopic analysis; assay type: functional, organism-based
Procedure, shortened: (§2)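 Female C57BL/6 mice, 8–9 weeks old, inoculated i.p. with 10^6 P. berghei ANKA-parasitized red cells. Compound dissolved in DMSO, diluted in 154 mM NaCl, given by oral gavage at 100 mg/kg on days 4, 5, 6 and 7 post-infection. Tail-vein thin smears stained with Rapid Stain, % parasitemia by microscopy; mice euthanized at signs of severe disease.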

[12] = test system: Plasmodium berghei; assay: Antimalarial activity against Plasmodium berghei ANKA infected in specific pathogen-free C57BL/6 mouse assessed as reduction in disease severity at 100 mg/kg, po administered once daily for 4 days measured up to 35 days post-infection by rapid staining-based microscopic analysis; assay type: functional, organism-based; procedure, shortened: as §2

Row | SMILES | IC50 [1] [µM] | IC50 [2] [µM] | Drug metabolism [3] | Activity [4] | half-life at 1 ug/ml [5] [h] | IC50 [6] [µM] | Drug metabolism [7] | IC50 [8] [µM] | half-life at 1 ug/ml [9] [h] | Activity [10] | Activity [11] | Activity [12]
1 | C[C@@H]1CC[C@H]2[C@@H](C)C(=O)O[C@@H]3O[C@@]4(C)CC[C@@H]1[C@]32OO4 [ARTEMISININ] | 0.021 | 0.032 |  |  |  |  |  |  |  |  |  | 
2 | COC1=CC(=O)N(C(=O)/C=C/[C@@H](NC(=O)[C@H](CC(C)C)NC(=O)[C@H](CC(C)C)NC(=O)[C@H](C(C)C)N(C)C)C2CCCCC2)[C@H]1Cc1c[nH]c2ccccc12.O=C(O)C(F)(F)F | 0.01 | 0.009 | Metabolite_Detected | Non-Toxic | > 10 | 0.484 | Metabolite_Detected | 0.084 | > 10 |  |  | 
3 | COC1=CC(=O)N(C(=O)/C=C/[C@H](C)NC(=O)[C@H](CC2CCCCC2)NC(=O)[C@H](CC2CCCCC2)NC(=O)C2CCN(C)CC2)[C@H]1Cc1c[nH]c2ccccc12 | 0.055 | 0.164 |  |  |  | 0.547 |  | 0.455 |  |  |  | 
4 | COC1=CC(=O)N(C(=O)/C=C/[C@H](C)NC(=O)[C@H](CC(C)C)NC(=O)[C@H](CC(C)C)NC(=O)[C@H](C(C)C)N(C)C)[C@H]1Cc1c[nH]c2ccccc12.O=C(O)C(F)(F)F |  |  |  | Non-Toxic | < 0.0333 |  |  |  | < 0.0333 |  |  | 
5 | COC1=CC(=O)N(C(=O)/C=C/[C@H](C)NC(=O)[C@H](CCc2ccccc2)NC(=O)[C@H](CC(C)C)NC(=O)[C@H](C(C)C)N(C)C)[C@H]1Cc1c[nH]c2ccccc12 | 0.691 | 2.59 |  |  |  | 10.2 |  | 3.1 |  |  |  | 
6 | CCN(CC)CCCC(C)Nc1ccnc2cc(Cl)ccc12 (stereo unspecified) |  |  |  |  |  |  |  |  |  | Active | Active | Active
7 | COC1=CC(=O)N(C(=O)/C=C/[C@H](C)NC(=O)[C@H](CC(C)C)NC(=O)[C@H](CCc2ccccc2)NC(=O)[C@H](C(C)C)N(C)C)[C@H]1Cc1c[nH]c2ccccc12.O=C(O)C(F)(F)F | 0.007 | 0.005 | Metabolite_Detected | Non-Toxic | 1.83 | 0.228 | Metabolite_Detected | 0.057 | 9.28 |  |  | 
8 | COC1=CC(=O)N(C(=O)/C=C/[C@H](C)NC(=O)[C@H](CCc2ccccc2)NC(=O)[C@H](CC2CCCCC2)NC(=O)[C@H](C(C)C)N(C)C)[C@H]1Cc1c[nH]c2ccccc12 | 0.478 | 1.25 |  |  |  | 8.79 |  | 3.52 |  |  |  | 
9 | COC1=CC(=O)N(C(=O)/C=C/[C@H](CC2CCCCC2)NC(=O)[C@H](CC(C)C)NC(=O)[C@H](CC(C)C)NC(=O)[C@H](C(C)C)N(C)C)[C@H]1Cc1c[nH]c2ccccc12 | 0.054 | 0.076 |  |  |  | 2.57 |  | 0.27 |  |  |  | 
10 | CC(C)C[C@H](NC(=O)[C@@H]1O[C@H]1C(=O)O)C(=O)NCCCCN=C(N)N |  |  |  |  |  | 0.136 |  | 0.068 |  |  |  | 
11 | COC1=CC(=O)N(C(=O)/C=C/[C@H](C)NC(=O)[C@H](CC2CCCCC2)NC(=O)[C@H](CC(C)C)NC(=O)[C@H](C(C)C)N(C)C)[C@H]1Cc1c[nH]c2ccccc12 | 0.037 | 0.072 |  |  |  | 0.407 |  | 0.235 |  |  |  | 
12 | COC1=CC(=O)N(C(=O)/C=C/[C@H](C)NC(=O)[C@H](CC(C)C)NC(=O)[C@H](CC2CCCCC2)NC(=O)[C@H](C(C)C)N(C)C)[C@H]1Cc1c[nH]c2ccccc12 | 0.011 | 0.014 |  |  |  | 0.131 |  | 0.059 |  |  |  | 
13 | COC1=CC(=O)N(C(=O)/C=C/[C@H](C)NC(=O)C(C)(C)NC(=O)[C@H](CC(C)C)NC(=O)[C@H](C(C)C)N(C)C)[C@H]1Cc1c[nH]c2ccccc12 | 3.73 | > 10 |  |  |  | > 50 |  | > 50 |  |  |  | 
14 | COC1=CC(=O)N(C(=O)/C=C/[C@@H](NC(=O)[C@H](CC(C)C)NC(=O)[C@H](CC2CCCCC2)NC(=O)[C@H](C(C)C)N(C)C)C2CCCCC2)[C@H]1Cc1c[nH]c2ccccc12 | 0.095 | 0.083 |  |  |  | 0.49 |  | 0.169 |  |  |  | 
15 | COC1=CC(=O)N(C(=O)/C=C/[C@H](C)NC(=O)[C@H](CC(C)C)NC(=O)[C@H](Cc2ccccc2)NC(=O)[C@H](C(C)C)N(C)C)[C@H]1Cc1c[nH]c2ccccc12 | 0.01 | 0.024 |  |  |  | 0.851 |  | 0.06 |  |  |  | 
16 | COC1=CC(=O)N(C(=O)/C=C/[C@H](C)NC(=O)[C@H](CC2CCCCC2)NC(=O)[C@H](CC2CCCCC2)NC(=O)[C@H](C(C)C)N(C)C)[C@H]1Cc1c[nH]c2ccccc12 | 0.119 | 0.229 |  |  |  | 0.459 |  | 0.464 |  |  |  | 
17 | COC1=CC(=O)N(C(=O)/C=C/C(C)(C)NC(=O)[C@H](CC(C)C)NC(=O)[C@H](CC(C)C)NC(=O)[C@H](C(C)C)N(C)C)[C@H]1Cc1c[nH]c2ccccc12 | 1.02 | 6.99 |  |  |  | > 50 |  | > 50 |  |  |  | 
18 | COC1=CC(=O)N(C(=O)/C=C/[C@H](C)NC(=O)[C@H](CC2CCCCC2)NC(=O)[C@H](CC(C)C)NC(=O)C2CCN(C)CC2)[C@H]1Cc1c[nH]c2ccccc12 | 0.059 | 0.205 |  |  |  | 0.48 |  | 0.156 |  |  |  | 
